Here are results for 53 molecules from ChEMBL document CHEMBL5036380, “New Highly Potent NLRP3 Inhibitors: Furanochalcone Velutone F Analogues” (ACS Med Chem Lett, 2022).

Calls of active or inactive are those of the source. The calls are words filed in the database; no cut-off is given here.

The test system of one series is Spleen. In words: Downregulation of IL-1beta level in spleen of LPS treated C57BL/6J mouse at 10 mg/kg, iv measured after 6 hrs by ELISA.
Conditions: not given
In general terms: In an ELISA, binding on a coated surface is turned into a signal by an enzyme label.
`COc1c(/C=C/C(=O)c2ccccc2)cc(OC)c2occc12`: the outcome was Active.

In the next series the test system is THP-1. In words: Cytotoxicity against human THP-1 cells assessed as reduction in cell viability at 0.05 to 6.4 uM measured after 90 mins by CCK8 assay. In kind it is cell-based. The following applies: thp-1, 1.5 h, dose 0.05-6.4 µM. The procedure, abridged: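 THP-1 cells preincubated with compound (0.05–6.4 μM) for 1.5 h; viability read by CCK8 assay.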
In general terms: Formazan colour is commonly taken as a measure of viable cells.
Consider `COc1cc(-c2ccccc2S(C)(=O)=O)c(OC)cc1/C=C/C(=O)c1ccc(F)cc1`, for which the Activity entry is on record as “Non-Toxic”.

For `COc1cc(-c2ccccc2NS(C)(=O)=O)c(OC)cc1/C=C/C(=O)c1ccc(F)cc1`, the Activity entry is on record as “Non-Toxic”.

In the case of `COc1c(/C=C/C(=O)c2ccc(F)cc2)cc(OC)c2occc12`, the Activity entry was “Non-Toxic”.

Another series relates to THP-1. Kind of series: Antiinflammatory activity in human THP-1 cells assessed as inhibition of LPS-induced IL-1beta secretion in LPS stimulation for 3 hrs followed by pretreatment at 2uM for 40 min before induced with nigericin for 40 min measured by ELISA. In kind it is functional. To be noted: THP-1, 1.333 h, time 80 min. The procedure, abridged: (§1)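 THP-1 cells (2 × 10^5 cells/mL) differentiated with PMA (100 ng/mL) for 24 h. Next day, primed with LPS (1 μg/mL) for 3 h, then compound for 40 min, then nigericin (10 μM) for 40 min. IL-1β in supernatant measured by ELISA; % inhibition as mean ± SD of three independent experiments. The single-concentration screen used 2 μM.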
In general, inhibition refers to the change of the read-out against control, counted positive when it falls. For `COc1c(/C=C/C(=O)c2cccc(O)c2)cc(OC)c2occc12`, the inhibition at 2 µM was 60.5%.

Regarding `COc1cc(C(=O)/C=C/c2cc(OC)c3occc3c2OC)cc(OC)c1OC`, the inhibition at 2 µM was 42%.

For the molecule `COc1c(/C=C/C(=O)c2cccc(C(F)(F)F)c2)cc(OC)c2occc12`, the inhibition at 2 µM was 64.7%.

As to `COc1c(/C=C/C(=O)c2ccccn2)cc(OC)c2occc12`, the inhibition at 2 µM was 56.9%.

As to `COc1c(/C=C/C(=O)c2cccc(N)c2)cc(OC)c2occc12`, the inhibition at 2 µM was 58.8%.

In the case of `C=CC(=O)N(Cc1cc(OC)c2occc2c1OC)c1ccc(F)cc1`, the inhibition at 2 µM came to 15%.

As to `C=CC(=O)N(Cc1cc(OC)c2occc2c1OC)c1ccccc1`, the inhibition at 2 µM turned out to be 31.8%.

Take `COc1c(/C=C/C(=O)c2cccc(Br)n2)cc(OC)c2occc12`: the inhibition at 2 µM amounted to 67.7%.

For the molecule `COc1c(/C=C/C(=O)c2cccc(-c3ccccc3)n2)cc(OC)c2occc12`, the inhibition at 2 µM was determined as 15.9%.

With `CC(C)(O)c1coc(S(=O)(=O)NC(=O)Nc2c3c(cc4c2CCC4)CCC3)c1`, the inhibition at 2 µM is 106%.

`COc1c(/C=C/C(=O)O)cc(OC)c2occc12`: the inhibition at 2 µM turned out to be 5.2%.

In the case of `COc1cc(/C=C/C(=O)c2ccc(F)cc2)c(OC)cc1C`, the inhibition at 2 µM was found to be 80.6%.

In the case of `COc1cc(-c2ccccc2S(C)(=O)=O)c(OC)cc1/C=C/C(=O)c1ccc(F)cc1`, the inhibition at 2 µM came to 102%.

For the molecule `COc1cc(-c2ccccc2NS(C)(=O)=O)c(OC)cc1/C=C/C(=O)c1ccc(F)cc1`, the inhibition at 2 µM is 101%.

As for `COc1c(/C=C/C(=O)c2ccccc2)cc(OC)c2occc12`, the inhibition at 2 µM was 50.8%.

Consider `COc1c(/C=C/C(=O)c2ccc[nH]2)cc(OC)c2occc12`, for which the inhibition at 2 µM turned out to be 10.3%.

As for `COc1c(/C=C/C(=O)c2cccc(-c3cccs3)n2)cc(OC)c2occc12`, the inhibition at 2 µM was 15.9%.

For the molecule `COc1c(/C=C/C(=O)c2cccc(F)c2)cc(OC)c2occc12`, the inhibition at 2 µM was determined as 51.4%.

As to `COc1c(/C=C/C(=O)c2ccc(Cl)cn2)cc(OC)c2occc12`, the inhibition at 2 µM is 20.3%.

As for `COc1cc(NS(=O)(=O)C2CC2)c(OC)cc1/C=C/C(=O)c1ccc(F)cc1`, the inhibition at 2 µM is 24.8%.

For the molecule `COc1cc(-c2ccoc2)c(OC)cc1/C=C/C(=O)c1ccc(F)cc1`, the inhibition at 2 µM was 38.5%.

In the case of `COc1c(/C=C/C(=O)c2ccc(Br)cc2)cc(OC)c2occc12`, the inhibition at 2 µM turned out to be 50.1%.

In the case of `COc1c(/C=C/C(=O)c2ccccc2N)cc(OC)c2occc12`, the inhibition at 2 µM worked out at 19.8%.

As to `COc1ccc(OC)c(/C=C/C(=O)c2ccc(F)cc2)c1`, the inhibition at 2 µM was 91.1%.

In the case of `COc1c(/C=C/C(=O)c2ccc3ccccc3n2)cc(OC)c2occc12`, the inhibition at 2 µM is 32.1%.

Take `COc1c(/C=C/C(=O)c2cccc(C)c2)cc(OC)c2occc12`: the inhibition at 2 µM came out at 75%.

On to `COc1c(C(=O)/C=C/c2ccccc2)cc(OC)c2occc12`, for which the inhibition at 2 µM turned out to be 15.5%.

Take `COc1c(/C=C/C(=O)c2ccco2)cc(OC)c2occc12`: the inhibition at 2 µM amounted to 32.8%.

Consider `COc1c(/C=C/C(=O)C2CC2)cc(OC)c2occc12`, for which the inhibition at 2 µM is 8.7%.

As for `COc1c(/C=C/C(=O)c2ccccc2F)cc(OC)c2occc12`, the inhibition at 2 µM worked out at 50.4%.

In the case of `COc1c(/C=C/C(=O)Nc2ccccc2)cc(OC)c2occc12`, the inhibition at 2 µM turned out to be 7.4%.

Regarding `COc1c(/C=C/C(=O)c2cccc(C(F)(F)F)n2)cc(OC)c2occc12`, the inhibition at 2 µM came to 32.4%.

For the molecule `COc1c(CCC(=O)c2cccc(Br)n2)cc(OC)c2occc12`, the inhibition at 2 µM is 10.7%.

As to `COc1c(/C=C/C(=O)c2ccc(C(F)(F)F)cc2)cc(OC)c2occc12`, the inhibition at 2 µM came to 50%.

For the molecule `COc1c(/C=C/C(=O)c2ccc(F)cc2)cc(OC)c2occc12`, the inhibition at 2 µM was 88.2%.

As to `COc1c(/C=C/C(=O)c2ccc(C#N)cc2)cc(OC)c2occc12`, the inhibition at 2 µM was 27.6%.

Still in this series, the particulars now being: time 80.0 min.
With `COc1cc(/C=C/C(=O)c2ccc(F)cc2)c(OC)cc1C=C(C)C`, the inhibition result is “inactive”.

For `COc1c(CCC(=O)c2ccc(F)cc2)cc(OC)c2occc12`, the inhibition entry is “inactive”.

With `COc1c(/C=C/C(=O)c2ccc(N)cc2)cc(OC)c2occc12`, the inhibition entry was “inactive”.

Consider `COc1cc(NS(C)(=O)=O)c(OC)cc1/C=C/C(=O)c1ccc(F)cc1`, for which the inhibition entry was “inactive”.

Regarding `COc1c(/C=C/C(=O)Nc2cccc(C(F)(F)F)c2)cc(OC)c2occc12`, the inhibition entry was “inactive”.

On to `COc1c(/C=C/C(=O)Nc2ccc(F)cc2)cc(OC)c2occc12`, for which the inhibition entry was “inactive”.

For `C=CC(=O)N(Cc1cc(OC)c2occc2c1OC)c1cccc(Br)n1`, the inhibition result is “inactive”.

For `COc1cncc(-c2cc(OC)c(/C=C/C(=O)c3ccc(F)cc3)cc2OC)c1`, the inhibition result is “inactive”.

For `COc1cc(-c2ccsc2)c(OC)cc1/C=C/C(=O)c1ccc(F)cc1`, the inhibition entry was “inactive”.

On to `COc1cc(-c2cccc(Cl)c2)c(OC)cc1/C=C/C(=O)c1ccc(F)cc1`, for which the inhibition entry was “inactive”.

Regarding `COc1cc(-c2cc(F)cc(F)c2)c(OC)cc1/C=C/C(=O)c1ccc(F)cc1`, the inhibition entry is “inactive”.

Regarding `COc1cc(-c2cn[nH]c2)c(OC)cc1/C=C/C(=O)c1ccc(F)cc1`, the inhibition result was “inactive”.

Turning to `COc1c(/C=C/C(=O)Nc2cccc(Br)n2)cc(OC)c2occc12`, the inhibition entry was “inactive”.

On to `COc1c(CCC(=O)c2cccc(C(F)(F)F)c2)cc(OC)c2occc12`, for which the inhibition entry is “inactive”.

For `COc1cc(-c2ccccc2C)c(OC)cc1/C=C/C(=O)c1ccc(F)cc1`, the inhibition entry was “inactive”.

`COc1c(CCC(=O)c2ccccc2)cc(OC)c2occc12`: the inhibition entry was “inactive”.

Consider `C=CC(=O)N(Cc1cc(OC)c2occc2c1OC)c1cccc(C(F)(F)F)c1`, for which the inhibition entry was “inactive”.

For the next series, the system named is THP-1. In words: Antiinflammatory activity in human THP-1 cells assessed as inhibition of LPS-induced IL-1beta secretion in LPS stimulation for 3 hrs followed by pretreatment for 40 min before induced with nigericin for 40 min measured by ELISA. In kind it is functional. The following applies: time 80 min; 1.333 h. The procedure, abridged: as §1
For `COc1cc(-c2ccccc2S(C)(=O)=O)c(OC)cc1/C=C/C(=O)c1ccc(F)cc1`, the Activity stood at 0.325 µM.

For `COc1cc(-c2ccccc2NS(C)(=O)=O)c(OC)cc1/C=C/C(=O)c1ccc(F)cc1`, the Activity stood at 0.407 µM.

For the molecule `COc1c(/C=C/C(=O)c2ccc(F)cc2)cc(OC)c2occc12`, the Activity came to 0.656 µM.
